Results: paper PMC5784828 (Biochemical and biophysical research communications, 2018)

System: MDA-MB-231 cells
Experiment: Scratch cell migration assay
Type: cell-based
Details: 1 μM, MDA-MB-231, 18 hr
How it was run: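 MDA-MB-231 cells were grown at 37°C, 5% CO2, in high-glucose DMEM with 10% FBS, L-glutamine, penicillin/streptomycin and 15 mM HEPES. A scratch was made in a confluent monolayer, then test compound or 1% DMSO (solvent control) was added in normal growth medium. The same scratch area was photographed at 0 and 18–24 hr. Duplicate or single wells; four independent experiments; images representative.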

## CN(C)Cc1cccc(N/C(=C2\C(=O)Nc3cc(C(N)=O)ccc32)c2ccccc2)c1 [BIX02188]
  Effect on scratch healing (cell migration): showed inhibition of scratch healing
